In the library only some 1.9% were active in any assay of this set; here they are far more common.
M4 PAM = potentiates acetylcholine response at human M4 receptor | P08173 | CHO-K1 hM4/Gqi5, Fluo-8 calcium fluorescence, ACh EC20; 0% = ACh EC20, 100% = maximal ACh | activation, % at 3 µM | actives 0.4% (n = 360,000) | AID 624126;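 active means activation above its plate's cutoff, the mean activation of sample wells plus 3 SD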
M5 ag = agonists of human muscarinic M5 receptor (CHRM5); CHO-K1 hM5 cells, Fluo-8 calcium fluorescence; 0% DMSO wells, 100% maximal acetylcholine response; actives 0.19% (n = 360,000); P08912; activation, % at 3 µM; AID 624037;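 active means activation above the run's mean over test compounds plus 3 SD, cut at about 23% in these data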;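 further: signal is peak over basal fluorescence ratio across the kinetic read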
Target sequence (P08912 whole entry, looked up): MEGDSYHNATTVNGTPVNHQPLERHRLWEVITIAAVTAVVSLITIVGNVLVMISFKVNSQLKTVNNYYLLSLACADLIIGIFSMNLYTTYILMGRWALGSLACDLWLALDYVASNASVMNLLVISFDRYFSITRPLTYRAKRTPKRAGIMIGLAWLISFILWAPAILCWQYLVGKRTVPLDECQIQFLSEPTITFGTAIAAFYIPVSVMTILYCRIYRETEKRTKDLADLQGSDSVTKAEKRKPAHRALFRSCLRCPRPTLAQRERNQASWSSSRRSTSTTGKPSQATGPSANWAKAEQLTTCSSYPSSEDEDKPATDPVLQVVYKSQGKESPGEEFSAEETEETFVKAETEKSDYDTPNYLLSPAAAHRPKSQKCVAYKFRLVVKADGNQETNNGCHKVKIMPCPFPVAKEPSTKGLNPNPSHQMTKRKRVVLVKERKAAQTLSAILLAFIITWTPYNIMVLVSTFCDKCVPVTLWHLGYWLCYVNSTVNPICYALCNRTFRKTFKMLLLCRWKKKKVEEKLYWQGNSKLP
M4 ag = agonists of human muscarinic M4 receptor (CHRM4) | AID 624127 | P08173 | CHO-K1 hM4/Gqi5, Fluo-8 calcium fluorescence; vehicle 0%, full acetylcholine response 100% | activation, % at 3 µM | actives 0.14% (n = 360,000);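 active means activation above the run mean over all test wells plus 3 SD, cut at about 32% in these data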;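 further: peak over basal fluorescence ratio per well then scaled between controls; 0% = DMSO wells and 100% = acetylcholine at EC100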
M4 antag = antagonists of human muscarinic M4 receptor (CHRM4); P08173; actives 0.73% (n = 360,000); AID 624125; inhibition, % at 3 µM; CHO-hM4 cells, ACh EC80, Fluo-8 calcium fluorescence;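 active means inhibition above its plate's cutoff, the mean inhibition of sample wells plus 3 SD, cut at about 27% in these data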;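 further: 0% = acetylcholine EC80 with DMSO and 100% = DMSO without agonist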
CHRM5 PAM = CHRM5 positive allosteric modulation; actives 0.3% (n = 360,000); CHO-K1 hM5, Fluo-8 calcium, ACh EC20 PAM; 0% = ACh EC20, 100% = ACh EC100; P08912; activation, % at 3 µM; AID 624038;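 active means activation above the run cutoff, the mean activation of all test compounds plus 3 SD, cut at about 18% in these data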
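Probe or stimulus: acetylcholine, EC20 level; Assay system: human M5 receptor in CHO-K1 cells; Schedule: compound preincubation 140 s before EC20 acetylcholine addition; Technique: intracellular calcium via Fluo-8 fluorescence; Dosing: single-point, 3 µM nominal; Read-out basis: percent activation from peak-over-basal fluorescence ratio, scaled EC20-to-EC100 acetylcholine; Repeats: one well per compound, no replicates.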
CHRM5 antagonist = CHRM5 antagonism in calcium assay; CHO-hM5 cells, Fluo-8 calcium fluorescence, ACh EC80; inhibition, % at 3 µM; actives 0.59% (n = 360,000); AID 624040;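 active means inhibition above a per-plate cutoff, the mean of that plate's test compounds plus 3 SD, cut at about 27% in these data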;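 further: 0% = acetylcholine EC80 with DMSO and 100% = DMSO without agonist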
* hit, by the source's call.

SMILES	M4 PAM	M5 ag	M4 ag	M4 antag	CHRM5 PAM	CHRM5 antagonist
COc1ccccc1N/C=C/c1onc(C)c1[N+](=O)[O-]	-0.7	14.6	2.2	40.2*	-12.9	22.9
O=C1NC2=C(C(=O)CCC2)C(c2ccc([N+](=O)[O-])cc2)N1 (stereo unspecified)	2.2	-0.7	1.2	9.1	2.0	5.7
CCCCN(CCCC)Cc1cc(=O)oc2cc(C)c(Cl)cc12	-5.3	0.9	0.2	8.4	-4.7	11.0
CC(=O)c1cccc(NC(=O)C(C)OC(=O)CN2C(=O)NC(C)(C)C2=O)c1 (stereo unspecified)	8.4	1.3	1.0	-3.9	2.1	5.2
O=C(Nc1ccc(OC(F)F)c(Cl)c1)c1cccc(OC(F)F)c1	-21.4	-5.1	6.9	9.7	-21.8	39.6*
COc1cc(CNCCc2ccccc2)cc(Cl)c1OCc1ccccc1	-15.3	4.8	20.6	27.3*	2.7	3.9
CCCNc1nc(C)cc(-c2cc(-c3ccccc3)on2)n1	8.2	-5.5	-1.0	5.6	-1.8	12.0
Cc1ccc(S(=O)(=O)N2CCN(C(=O)C3CCN(c4ncnc5sc(C)c(C)c45)CC3)CC2)c(C)c1	26.4*	3.3	2.5	-4.1	4.8	0.2
COc1ccc(OC)c(N2CC(O)(c3cccs3)[N+]3=C2SCCC3)c1 (stereo unspecified)	0.5	-1.9	0.4	2.6	10.3	-1.5
CC(C)C1CC(CCN)(c2ccccc2)CCO1 (stereo unspecified)	-12.6	-12.5	0.7	48.1*	2.5	7.2
O=C(NCCCc1ccccc1)c1ccc(Br)o1	31.2*	-3.7	-0.3	6.0	5.6	1.1
CN(C)CCCN1c2ccccc2CCc2ccc(Cl)cc21	-16.7	0.0	4.8	72.2*	-19.1	92.0*
Cc1sc2ncnc(Nc3ccccc3)c2c1C	10.5	-10.7	0.4	2.7	3.0	-16.9
CN(C(=O)CN1C(=O)S/C(=C\c2ccc(Cl)cc2)C1=O)C1CCS(=O)(=O)C1 (stereo unspecified)	16.6*	-2.9	2.5	-20.6	1.2	-7.5
CC[N+](CC)(CC)CCOc1ccc(/C=C/c2ccccc2)cc1	-14.3	-1.3	1.0	27.4*	-18.4	95.2*
CSc1nc(N)nc(SCC(=O)c2ccccc2)c1C#N	-3.1	5.2	8.6	-5.4	-10.2	-7.9
Nc1ccc2ccc(O)cc2c1	5.6	4.2	2.6	0.1	5.1	1.1
O=C1c2ccccc2C(Nc2cccnc2)N1Cc1ccccc1 (stereo unspecified)	-14.8	-0.1	14.4	29.0*	-12.2	4.5
COC(=O)c1ccc(CN2CCC(CO)(Cc3ccccc3Cl)CC2)cc1	-24.0	-11.3	1.7	27.3*	-3.3	-0.4
O=c1oc2cc(O[C@@H]3OC[C@@H](O)[C@H](O)[C@H]3O)ccc2c2ccccc12	3.0	-5.3	1.4	-16.9	3.9	-3.8
COc1ccc(-c2cc(C3CCN(c4ccc(C(C)=O)cc4[N+](=O)[O-])CC3)[nH]n2)cc1	-9.5	-0.3	6.1	6.2	-3.2	2.6
Cc1ccc(NC(=O)C(NS(=O)(=O)c2cccc3nsnc23)C(C)C)nc1 (stereo unspecified)	8.3	-1.9	1.2	-15.8	-1.2	-7.7
O=S(=O)(c1ccc(Br)cc1)c1nc(-c2ccco2)oc1NCCCn1ccnc1	12.9	-3.0	1.1	2.4	2.2	2.8
CCN1C(=O)/C(=C/c2c(C)nn(C)c2C)SC1=S	30.5*	-5.1	3.6	1.9	-7.0	10.6
Cc1ccc(NC(=O)COC(=O)CN2CCSC2=O)cc1Cl	10.8	5.8	4.5	-20.4	0.6	1.4
SMILES	M4 PAM	M5 ag	M4 ag	M4 antag	CHRM5 PAM	CHRM5 antagonist
O=C1c2ccccc2CCc2ccccc21	6.0	-3.0	-0.6	-5.8	2.1	8.3
Cn1cnc([N+](=O)[O-])c1Sc1nc(N)nc2c1ncn2C1CC(O)C(CO)O1 (stereo unspecified)	7.2	2.9	2.1	-4.3	-9.2	10.4
CC(=O)Nc1ccc(S(=O)(=O)N(C)c2ccc(OCCOc3cccc(C)c3)cc2)cc1	-7.6	4.1	19.4	38.7*	-36.6	24.1
S=c1c2c(nc3nc[nH]n13)CCC2	-1.4	9.2	0.5	2.8	18.3*	-10.1
CN(C)CC/C=C1/c2ccc(F)cc2Sc2ccc(Cl)cc21	-15.8	-18.8	11.8	99.8*	-29.0	98.7*
CC(C)CN1Cc2ccccc2Oc2cc(Br)ccc2S1(=O)=O	24.6*	21.8	8.7	-8.4	12.1	1.4
COc1cc(OC)cc(C(=O)NCCNc2nc3cc(C)cc(C)c3cc2C#N)c1	4.7	-4.4	-0.2	4.0	-1.7	12.8
Cc1nn(CC(=O)NCCCc2ccccc2)c(=O)c2cc3occc3n12	15.3	-3.4	0.2	-23.0	7.4	-8.6
C(=C\c1ccco1)/C1=NN(c2ccccc2)C(c2ccco2)C1 (stereo unspecified)	-6.4	5.1	3.1	16.0	-3.8	15.0
CN(C)CC/C=C1\c2ccccc2Sc2ccc(Cl)cc21	-19.6	2.3	9.2	98.2*	-18.5	99.5*
O=C(NCCCSc1ccccc1)c1cc(Br)ccc1O	-9.2	1.1	12.9	2.3	-14.9	33.0*
CCOc1cc2c(cc1O)C(=NO)CC1C2CCC2(C)C(O)CCC12 (stereo unspecified)	-2.5	7.7	11.5	4.2	-10.9	12.4
O=C(c1cc2sccc2n1Cc1ccccc1)N1CCN(c2nc3ccccc3s2)CC1	-9.6	-1.2	3.5	26.8*	-10.1	15.3
Cc1nn(C)c(C)c1N1C(=O)c2cccc3c(Br)ccc(c23)C1=O	-2.3	-1.4	5.9	6.7	0.6	4.2
CCOc1ccccc1NC(=O)c1csc(C)c1C	-1.2	-3.9	-0.2	-12.7	-0.2	11.4
O=S(=O)([O-])CCC[N+]1(CC#Cc2ccccc2)CCCCC1	0.3	3.8	0.4	-9.4	5.2	0.7
CCN(CC)C(=O)COc1ccc(N(C)S(=O)(=O)c2ccc(NC(C)=O)cc2)cc1	8.2	-0.5	2.0	7.2	-1.2	4.4
Cc1ccc(F)cc1NC(=O)COC(=O)c1ccc2ncsc2c1	2.0	3.2	4.0	-12.1	-3.2	0.6
